Plk1 PBD FP = Plk1 (human) PBD binding inhibition. AID 693. inhibition, %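 (tested at about 20 µM)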. 97,000 compounds, 0.13% hits. Plk1 PBD phosphopeptide binding, fluorescence polarization. P53350; in the data active = inhibition above about 34%, passing the limit was not always enough
HEK293 NFkB inh = lowers PMA/ionomycin-induced NF-kB signal in HEK293 cells; HEK-293 NF-kB luciferase reporter, luminescence; inhibition, % at 3 µM; 62,000 compounds, 0.21% hits; AID 465;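 active = inhibition above the mean of all tested compounds plus 3 SD, cut at about 40% in these data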;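 also: 0% = stimulated DMSO wells and 100% = 10 µM reference inhibitor 5653914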
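Signal: luciferase luminescence; Material: HEK-293 cells with stable firefly luciferase reporter driven by four HIV NF-kB elements; Probe or stimulus: PMA with ionomycin; Replication: tested once; Times: 1 h compound pretreatment, then 16 h stimulation at 37 °C, 5% CO2; Benchmarks: DMSO and 10 µM reference inhibitor; Evaluation: per-plate % inhibition versus controls.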
Pyk2 oligo antag = blocks oligomerization of human Pyk2 in cells; Q14289; Q293 cells, Pyk2 FERM NanoBiT luminescence; active compounds read low; z-score (the deposit names both 25 µM and 10 µM); 99,000 compounds, 0.83% hits; AID 1347419;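 active = Z-score of -3 or lower, scaled per plate to the spread of control and sample wells; inactive = z-score above -3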;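 also: negative z-score means lost luminescence so less FERM oligomerization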
Target sequence (Q14289 whole entry, looked up): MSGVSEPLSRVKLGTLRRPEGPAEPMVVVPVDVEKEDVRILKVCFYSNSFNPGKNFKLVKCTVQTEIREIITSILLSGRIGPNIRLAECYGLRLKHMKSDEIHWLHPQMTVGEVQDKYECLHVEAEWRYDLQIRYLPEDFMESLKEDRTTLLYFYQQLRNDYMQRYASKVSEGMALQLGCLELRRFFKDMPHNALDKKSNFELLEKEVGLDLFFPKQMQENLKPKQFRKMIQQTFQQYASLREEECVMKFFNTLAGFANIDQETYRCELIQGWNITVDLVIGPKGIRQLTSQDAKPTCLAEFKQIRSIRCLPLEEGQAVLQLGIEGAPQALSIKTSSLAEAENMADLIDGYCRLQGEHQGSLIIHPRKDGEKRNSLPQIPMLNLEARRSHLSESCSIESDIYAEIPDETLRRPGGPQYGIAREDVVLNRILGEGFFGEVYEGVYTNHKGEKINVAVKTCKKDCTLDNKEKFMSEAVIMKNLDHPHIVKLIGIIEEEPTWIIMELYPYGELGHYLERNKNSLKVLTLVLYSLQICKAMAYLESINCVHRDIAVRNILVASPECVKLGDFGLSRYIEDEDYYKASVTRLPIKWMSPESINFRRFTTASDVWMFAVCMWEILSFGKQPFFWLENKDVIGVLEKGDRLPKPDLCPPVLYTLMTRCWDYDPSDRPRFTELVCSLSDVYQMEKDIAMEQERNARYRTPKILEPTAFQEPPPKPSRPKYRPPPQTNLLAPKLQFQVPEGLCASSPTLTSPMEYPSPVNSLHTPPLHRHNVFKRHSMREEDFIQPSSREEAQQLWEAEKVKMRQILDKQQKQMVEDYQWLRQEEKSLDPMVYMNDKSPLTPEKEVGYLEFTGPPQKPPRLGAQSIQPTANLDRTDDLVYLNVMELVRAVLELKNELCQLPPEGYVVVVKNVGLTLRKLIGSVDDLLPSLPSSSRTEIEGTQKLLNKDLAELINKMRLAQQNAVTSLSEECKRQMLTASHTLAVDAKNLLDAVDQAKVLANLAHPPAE
PLK1 kinase inh = inhibitors of human PLK1 kinase; recombinant PLK1 kinase, TR-FRET peptide phosphorylation; inhibition, % at 10 µM; 97,000 compounds, 0.53% hits; AID 619;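 active = inhibition of 50% or more in the single-concentration screen; inactive = inhibition below 50%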;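 also: 0% = DMSO max control and 100% = H-89 dihydrochloride min control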
AP ELISA ortho = alternative pathway complement inhibition, orthogonal assay. 62,000 compounds, 0.08% hits. AID 1235. inhibition, % at 5 µM. Human serum alternative complement pathway, LPS-coated ELISA, C3 deposition; tested in compound mixtures;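 active = inhibition above 30% in each of the two pooled mixtures holding the compound, so the lower value exceeds 30%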;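 also: 0% = serum in Mg-EGTA without compound and 100% = EDTA serum blank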
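Test system – human serum alternative complement pathway, C3 deposition on LPS-coated wells · Buffer or medium – diluted human serum in Mg2+-EGTA GVB++ · Compound dosing – 5 µM each compound, pools of ten, 50 µM per pool · Schedule – 1 h serum-compound exposure at 37 °C · Measured by – Anti-C3 ELISA, OD 450 nm · Read-out basis – percent inhibition of C3 deposition onto LPS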
HePTP inhibitor = blocks human HePTP tyrosine phosphatase; P35236; recombinant HePTP phosphatase activity, OD absorbance; inhibition, % at 20 µM; 110,000 compounds, 0.64% hits; AID 521; in the data active = inhibition above about 50%;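 also: plate controls were vehicle for no effect and reference inhibitor for full effect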
Active calls of the source: *; nt = no result given. Rows were chosen to be rich in hits. Some 1.5% of all compounds tested hit in one or more screens of this group.

SMILES	Plk1 PBD FP	HEK293 NFkB inh	Pyk2 oligo antag	PLK1 kinase inh	AP ELISA ortho	HePTP inhibitor
COc1ccc2c(c1)sc1nc(-c3ccccc3)cn12	nt	67*	-1.5	nt	4	-3
COC(=O)C1CN(S(=O)(=O)c2ccc(C)cc2)CCN1S(=O)(=O)c1ccc(C)cc1 (centres undefined)	-6	13	-3.7*	-1	-13	-10
Cc1cc(NC(=O)c2ccccc2Br)no1	nt	nt	nt	nt	nt	3
CCCCC(=O)Nc1ccc(NC(=O)CCCC)nc1	29	0	-0.6	2	69*	1
CC1=C(C(=O)OCC(C)C)C(c2ccc(OCc3ccccc3)cc2)C2=C(CCCC2=O)N1 (centres undefined)	nt	nt	nt	nt	nt	-9
O=C(Nc1ccc(Br)cc1C(=O)O)c1cccc(N2C(=O)c3ccccc3C2=O)c1	nt	nt	nt	nt	nt	102*
C/C(=N\N=C\c1ccccc1)C1C(=O)c2ccccc2C1=O	nt	nt	nt	nt	nt	-13
Cc1ccc(S(=O)(=O)C(CC(=O)c2ccccc2)c2ccc(Cl)cc2)cc1 (centres undefined)	nt	nt	nt	nt	nt	1
CCOC(=O)C1CCN(C(=O)c2ccc(I)cc2)CC1	nt	nt	nt	nt	nt	-1
COc1ccc(/C=C2\C(=O)NC(=O)N(c3ccc(Br)cc3)C2=O)c(C)c1	nt	nt	nt	nt	nt	-10
CCC(=O)c1ccc(OCC(O)COc2ccc(C(=O)CC)cc2OC)c(OC)c1	nt	nt	nt	nt	nt	-16
O=C(COc1ccc(I)cc1)Nc1ccc2c(c1)oc1ccccc12	nt	nt	nt	nt	nt	102*
C=CCN1C(=O)/C(=C\c2ccc(OCC)cc2)C(=O)NC1=S	nt	nt	nt	nt	nt	8
Clc1ccc(-n2ncc3c(N4CCCCCC4)ncnc32)cc1	nt	48*	nt	nt	16	5
COc1ccc(N(CC(=O)Nc2ccc3ccccc3c2)S(=O)(=O)c2ccc(C)cc2)c(OC)c1	nt	nt	nt	nt	nt	-10
O=C(O)C1C2CCC(O2)C1C(=O)NCc1ccc(F)cc1 (centres undefined)	nt	nt	nt	nt	nt	103*
N#CC1=C2SCC(O)(c3ccccc3)N2C(=O)CC1c1ccccc1F (centres undefined)	4	nt	-3*	-8	nt	nt
CCOC(=O)C1=C(CC)Nc2ccccc2N=C1NC(=O)Cn1cnc2ccccc2c1=O	10	9	-0.25	-7	6	6
Cc1sc(NC(=O)c2ccco2)c(C(c2cccnc2)N2CCC(C)CC2)c1C (centres undefined)	10	nt	-4.3*	-15	nt	nt
COc1ccc2c(c1)CCC/C2=N\OC(=O)c1cc(OC)c(OC)c(OC)c1	nt	nt	nt	nt	nt	-8
O=C1N=c2ccccc2=C1c1[nH]c(=S)[nH]c1O	nt	nt	-0.92	nt	nt	-19
CCOc1ccc(/C=N\NC(=O)c2ccc(Br)cc2)c(O)c1	nt	nt	nt	nt	nt	102*
CCOC(=O)N1CCC(Nc2c(NCCCOC)c(=O)c2=O)CC1	-13	15	0.97	-19	8	3
CCN(CC(=O)Nc1ccc2c(c1)OC(F)(F)O2)Cc1nc2ccccc2c(=O)[nH]1	-9	nt	-3.9*	2	nt	nt
CC1=NN(c2ccccc2)C(=O)C1C=C1C(=O)NC(=S)NC1=O (centres undefined)	nt	nt	nt	nt	nt	54*
SMILES	Plk1 PBD FP	HEK293 NFkB inh	Pyk2 oligo antag	PLK1 kinase inh	AP ELISA ortho	HePTP inhibitor
CCCCOC(=O)c1cccc(NC(=O)c2ccc(OC)cc2)c1	nt	nt	nt	nt	nt	104*
O=C(Nc1ccc2nn(-c3ccc(F)cc3)nc2c1)c1cccc(Br)c1	nt	nt	nt	nt	nt	57*
CC(Oc1ccc(Cl)cc1Cl)C(=O)Nc1ccc2oc(-c3ccncc3)nc2c1 (centres undefined)	15	24	-3.2*	-18	-8	-10
COc1cc(/C=c2\s/c(=C(/C#N)C(=O)N3CCCC3)n(-c3ccccc3)c2=O)ccc1O	-63	16	-3*	-18	4	4
CCc1ccc(/C=C2/C(=O)NC(=O)N(c3cccc(C)c3)C2=O)cc1	nt	nt	nt	nt	nt	9
C/C(=N\NC(=O)C1(C)CC1(Br)Br)c1ccc(Br)s1 (centres undefined)	nt	nt	nt	nt	nt	11
O=[N+]([O-])c1ccc2c(c1)S(=O)(=O)N=C2Nc1cccc(Cl)c1	nt	nt	nt	nt	nt	-3
O=C(Nc1nc2ccccc2s1)c1ccc(-c2ccccc2)cc1	nt	nt	nt	nt	nt	11
Cc1cc(C)c2c(=O)[nH]c(SCC(=O)N3CCCCC3)nc2n1	10	5	-0.04	7	-4	-7

Assay outcomes deposited in PubChem by several laboratories.
